# Experimental data of several laboratories.
# Protocols differ between the studies behind these lines.
# Target: Ankyrin repeat and protein kinase domain-containing protein 1 (ANKK1, Homo sapiens, UniProt Q8NFD2)
# One construct used (Q8NFD2 1-765): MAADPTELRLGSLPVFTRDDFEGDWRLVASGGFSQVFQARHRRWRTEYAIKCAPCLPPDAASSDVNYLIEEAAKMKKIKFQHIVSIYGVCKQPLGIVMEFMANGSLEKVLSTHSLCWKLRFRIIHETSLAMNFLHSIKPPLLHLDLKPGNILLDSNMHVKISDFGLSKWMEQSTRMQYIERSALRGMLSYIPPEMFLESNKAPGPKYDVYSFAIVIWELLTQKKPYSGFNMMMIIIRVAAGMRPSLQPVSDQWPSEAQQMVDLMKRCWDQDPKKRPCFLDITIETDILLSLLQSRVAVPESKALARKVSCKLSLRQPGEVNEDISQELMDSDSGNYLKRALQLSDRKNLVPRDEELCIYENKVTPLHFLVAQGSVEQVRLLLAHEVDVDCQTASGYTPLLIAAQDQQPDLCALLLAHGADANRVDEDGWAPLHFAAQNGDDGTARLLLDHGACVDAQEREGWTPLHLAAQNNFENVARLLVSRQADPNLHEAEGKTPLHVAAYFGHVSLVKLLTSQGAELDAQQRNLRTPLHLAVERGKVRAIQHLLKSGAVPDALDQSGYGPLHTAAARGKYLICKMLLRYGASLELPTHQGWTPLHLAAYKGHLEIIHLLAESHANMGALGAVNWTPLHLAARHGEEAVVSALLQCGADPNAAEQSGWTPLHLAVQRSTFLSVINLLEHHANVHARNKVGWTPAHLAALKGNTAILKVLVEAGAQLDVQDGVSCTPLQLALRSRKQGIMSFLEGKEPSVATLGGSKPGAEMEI
Structure (SMILES),assay,setting,remaining binding [%]
O=C(NCCCN1CCOCC1)c1ccc(Nc2nccc(-c3cc4ccccc4s3)n2)cc1,"binding, competition with immobilised ligand",1 µM,71
O=C(O)[C@H]1[C@H](Cn2nnc3ccccc3c2=O)CC[C@@H]1C(=O)c1ccc(OCCC2CCOCC2)cc1,"cell-free assay, competition with immobilised ligand",1 µM,100
O=C(c1ccc(Nc2nccc(-c3cc4ccccc4s3)n2)cc1)N1CCC(N2CCCC2)CC1,"binding, competition with immobilised ligand",1 µM,71
COc1cnc(Nc2cccc(S(N)(=O)=O)c2)nc1N1CCN(c2ccccc2)CC1,"binding, competition with immobilised ligand",1 µM,97
O=C(NCCCN1CCOCC1)c1ccc(Nc2ncc(Cl)c(-c3ccc(Cl)s3)n2)cc1,"binding, competition with immobilised ligand",1 µM,77
C[C@@H]1CN(c2cc(-c3n[nH]c4ccc(OC5(C)CC5)cc34)ncn2)C[C@H](C)O1,"cell-free assay, competition with immobilised ligand",0.1 µM,79
CN(C)c1nccc(-c2cnn3ncccc23)n1,binding,1 µM,100
COc1ccc2cc(OCC3(C(=O)O)CN(C(=O)c4ccc(F)cc4)C3)ccc2c1,"cell-free assay, competition with immobilised ligand",1 µM,86
C[C@@H]1CCN(c2nccc(-c3cnn4ncccc34)n2)C1,binding,1 µM,81
FC(F)(F)Oc1cccc(-c2cnc3ccc(-c4ccncc4)nn23)c1,"cell-free assay, competition with immobilised ligand",5 µM,70
C[C@@]1(Cc2ccc(C#N)cc2)C(=O)N(c2cc(Cl)cc(Cl)c2)c2ncc(C(=O)NC3(c4nc(C5CCC5)no4)CC3)n21,"cell-free assay, competition with immobilised ligand",1 µM,100
c1cnn2ncc(-c3ccnc(N4CCC45COC5)n3)c2c1,binding,1 µM,72
O=C(NCCCC1CCCCC1)c1ccc(CNC(=O)c2cnn(-c3ccccc3)c2C(F)(F)F)cc1,"cell-free assay, competition with immobilised ligand",0.1 µM,100
CNC(=O)[C@@H]1CC[C@@H](n2c(-c3ccc4cnccc4c3)nc3ccc(C(=O)NCc4cccc(C(N)=O)c4)cc32)C1,"binding, competition with immobilised ligand",1 µM,100
N[C@@H]1CCN(c2nccc(-c3cnn4ncccc34)n2)C1,binding,1 µM,100
CCN1CCN(Cc2ccc(C(=O)Nc3ccc(C)c(Oc4ccc5c(c4)CC(=O)N5)c3)cc2C(F)(F)F)CC1,"binding, competition with immobilised ligand",1 µM,100
F[C@@H]1CCN(c2nccc(-c3cnn4ncccc34)n2)C1,binding,1 µM,100
c1cncc(-c2cccc(Nc3nccc(NC4CCCCC4)n3)c2)c1,"binding, competition with immobilised ligand",10 µM,47
CCC(=O)N[C@@H]1CC[C@H](C(=O)N(C)c2ccc(-c3nc4ccccc4o3)cc2)C1,"cell-free assay, competition with immobilised ligand",1 µM,100
CN(c1nccc(-c2cnn3ncccc23)n1)C1CC1,binding,1 µM,100
O=C(NCC1CCOCC1)c1n[nH]cc1NC(=O)c1c(F)cccc1F,"binding, competition with immobilised ligand",1 µM,66
